Laboratory results from publication PMC3217094 (DNA repair, 2011).
“And” between values parts separate entries of the source, which are not always exact repeats. Identical values can stand only once. Like-named read-outs stand apart in the source and are kept apart here. {FAM} = fluorescein (FAM) label

Assays:
AGT [1] = target: T1, AGT (Homo sapiens, UniProt P16455); experiment: Sedimentation equilibrium analysis of AGT-DNA complexes; assay type: binding; conditions: mean ± SEM for ≥3 determinations, 4°C
T1 sequence (P16455 with tags, fused parts or gaps limits assumed): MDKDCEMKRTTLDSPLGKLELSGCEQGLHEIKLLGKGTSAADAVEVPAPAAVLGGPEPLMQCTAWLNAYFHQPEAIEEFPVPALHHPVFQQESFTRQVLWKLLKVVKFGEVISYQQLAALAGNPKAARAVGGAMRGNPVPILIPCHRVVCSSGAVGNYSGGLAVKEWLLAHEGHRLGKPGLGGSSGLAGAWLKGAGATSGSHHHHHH

AGT [2] = target: T1, AGT; experiment: Binding of free dye to AGT detected by fluorescence anisotropy
Procedure, shortened: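 Each step equilibrated 1 h at 4°C before reading anisotropy, with emission intensity also recorded. Fractional saturation Y = (A − A0)/(Amax − A0), where A0 is dye without protein and Amax the saturated complex, plotted against AGT concentration.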

AGT [3] = target: T1, AGT; experiment: DNA alkyltransferase assay; assay type: biochemical
AGT [4] = target: T1, AGT; conditions: AGT binding single-stranded DNA; for Hill coefficient (n) from anisotropy measurements / Hill coefficient (n) from intensity measurements: 4°C; for Ka from anisotropy measurements: apparent association constant
AGT [5] = target: T1, AGT; experiment: Mobility shift assay: inhibition of AGT DNA binding; conditions: IC50 for inhibition of DNA binding
benzyl-AGT [6] = target: T2, benzyl-AGT (Homo sapiens, UniProt P16455, A204H/G205H/N207H/P202H/P203H/R206H); experiment: Binding of FAM to benzyl-AGT detected by fluorescence anisotropy
T2 sequence (P16455 with tags, fused parts or gaps): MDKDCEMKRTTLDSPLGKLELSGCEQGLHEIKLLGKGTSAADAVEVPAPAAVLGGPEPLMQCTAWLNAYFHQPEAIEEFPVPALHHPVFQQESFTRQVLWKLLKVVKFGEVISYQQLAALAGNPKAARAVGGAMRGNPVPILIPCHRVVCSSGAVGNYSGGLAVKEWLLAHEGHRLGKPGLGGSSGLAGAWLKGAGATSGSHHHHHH

benzyl-AGT [7] = target: T2, benzyl-AGT; experiment: Mobility shift titration of 32P-labeled 24-mer DNA with benzyl-AGT; assay type: binding; conditions: AGT modified with O^6-benzylguanine
[8] = target: T3, O6-alkylguanine-DNA alkyltransferase (AGT, MGMT) (human, UniProt P16455 1-201); experiment: fluorescence anisotropy
[9] = target: T3, O6-alkylguanine-DNA alkyltransferase …; experiment: fluorescence anisotropy; remark: listed apart in the source
[10] = target: T3, O6-alkylguanine-DNA alkyltransferase …; experiment: fluorescence anisotropy; remark: listed apart in the source
[11] = target: T3, O6-alkylguanine-DNA alkyltransferase …; experiment: fluorescence anisotropy; remark: listed apart in the source

In the case of “Unmodified 16-mer Oligo A: 5′- AGT CAG TCA GTC AGT C -3′ (DNA AGTCAGTCAGTCAGTC; unmodified DNA)”, the “Stoichiometry of saturated AGT-DNA complex” value (AGT [1]) is reported as 3.86 ± 0.08.

Work on `O=S(=O)(O)c1cccc2c(-c3ccc(Nc4ccccc4)c4c(S(=O)(=O)O)cccc34)ccc(Nc3ccccc3)c12` [Bis-ANS, 4,4′-bis(phenylamino)-[1,1′-Binaphthalene]-5,5′-disulfonic acid] yielded a Kd (AGT [2]) of 33.1 µM and an IC50 (AGT [3]) of 48.6 µM.

For “5′-(FAM)-26-mer Oligo F: 5′- (FAM)AGTCAGTCAGTCAGTCAGTCAGTCAG -3′ (DNA AGTCAGTCAGTCAGTCAGTCAGTCAG; DNA, 5' {FAM}, backbone not given here)”, the “Stoichiometry of saturated AGT-DNA complex” value (AGT [1]) was 6.59 ± 0.20, the “Hill coefficient (n) from anisotropy measurements” value (AGT [4]) was 2.02 ± 0.17 and the “Hill coefficient (n) from intensity measurements” value (AGT [4]) was 2.92 ± 0.62. For the same molecule, the “Ka from anisotropy measurements” value (AGT [4]) was 3.33 ± 0.15 × 10^5 M^−1.

`Nc1nc2c(ncn2[C@@H]2O[C@H](COP(=O)(O)O)[C@@H](O)[C@H]2O)c(=O)[nH]1` [5′-GMP, guanosine 5′ monophosphate] showed an IC50 (AGT [3]) of 34.6 µM.

With `O=C(O)c1ccc(C(=O)O)c(-c2c3ccc(=O)cc-3oc3cc(O)ccc23)c1` [FAM, 6-Carboxyfluorescein] the Kd (AGT [2]; Kd, apparent, from fluorescence anisotropy data, single-site (1:1) fit, unmodified AGT, 4°C, no DNA) was 13 µM and 12.7 µM, the “apparent binding affinity K (Ka)” value (AGT [2]; fluorescence anisotropy, Eq. 5 with n = 1, 4°C) was 7.84 ± 0.24 × 10^4 M^−1 and 7.8 × 10^4 M^−1 and the IC50 (AGT [5]; duplex 24mer 0.17μM, AGT 3.9μM, 20°C) was 76.3 µM. The IC50 (AGT [5]; electrophoretic analysis, approximate value) was roughly 76 µM, the “concentration sufficient to completely inhibit AGT activity” value (AGT [3]) was 1.8 mM and the Kd (benzyl-AGT [6]) was 82.2 µM.

With “3′-(FAM)-26-mer Oligo F: 5′- AGTCAGTCAGTCAGTCAGTCAGTCAG(FAM) -3′ (DNA AGTCAGTCAGTCAGTCAGTCAGTCAG; DNA, 3' {FAM}, backbone not given here)” the “Stoichiometry of saturated AGT-DNA complex” value (AGT [1]) was 6.38 ± 0.21, the “Hill coefficient (n) from anisotropy measurements” value (AGT [4]) was 2.13 ± 0.14 and the “Hill coefficient (n) from intensity measurements” value (AGT [4]) was 3.33 ± 0.27. For the same molecule, the “Ka from anisotropy measurements” value (AGT [4]) was 3.30 ± 0.12 × 10^5 M^−1.

In the case of “Unmodified 26-mer: 5′- AGTCAGTCAGTCAGTCAGTCAGTCAG -3′ (DNA AGTCAGTCAGTCAGTCAGTCAGTCAG; unmodified DNA)”, the “Stoichiometry of saturated AGT-DNA complex” value (AGT [1]) is reported as 5.89 ± 0.07.

In the case of `Cc1ccc2c(c1)sc(-c1ccc(N(C)C)cc1)[n+]2C` [ThT, Thioflavin T], the IC50 (AGT [3]) is reported as 217 µM.

`Nc1nc(OCc2ccccc2)c2nc[nH]c2n1` [O^6-benzylguanine] was tested, and the “residual AGT activity in DNA repair after treatment” value (AGT [3]; AGT modified with O^6-benzylguanine (37°C, 50mM Tris, pH 7.6, 1mM EDTA, 5 mM DTT)) was less than 1%, the “DNA binding of treated AGT” value (benzyl-AGT [7]) was “fully-competent in DNA binding” and the “apparent stoichiometry n of DNA binding” value (benzyl-AGT [7]; duplex 24mer DNA) was 5.5 ± 0.2.

For AGTCAGTCAGTCAGTC (ssDNA) [5'-FAM-Oligo A], the Ka [8] was 295000 M⁻¹.

With AGTCAGTCAGTCAGTCAGTCAGTCAG (ssDNA) [3'-FAM-Oligo F] the Ka [9] was 330000 M⁻¹.

In the case of AGTCAGTCAGTCAGTC (ssDNA) [3'-FAM-Oligo A], the Ka [10] is reported as 282000 M⁻¹.

AGTCAGTCAGTCAGTCAGTCAGTCAG (ssDNA) [5'-FAM-Oligo F] was tested, and the Ka [11] was 333000 M⁻¹.
